The source made the active and inactive calls.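 Rule for the calls, unless noted: active = NADPH fluorescence slope more negative than the mean of all samples by about 3 SD, 99.7% confidence; inactive = the rest.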
Assays:
[1] = inhibitors of TNFa-induced NFkB p65 translocation, primary screen, imaging, HUVEC, MLSMR starter and 10KST1 sets (AID 438;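 active = inhibition above 20% together with a positive visual image hit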;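 note: compound added about 3h40 before a 20 min TNFalpha stimulation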;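 for inhibition: signal is the nuclear over cytoplasmic p65 intensity ratio per well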); settings: HUVEC TNFa-induced p65 nuclear translocation; cell count: measured here: nuclei count (cytotoxicity indicator), at 2.08 µM; inhibition: at 2 µM, stronger effect = higher value, 0% TNFa-plus-vehicle, 100% no-TNFa wells
[2] = endothelial E-selectin expression blockers – imaging, HUVEC, immunofluorescence, MLSMR starter and 10KST1 sets, primary screen (AID 487;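 active = visually confirmed hit in the image check and inhibition above 20%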;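 for inhibition: signal is fraction of cell area covered by stained E-selectin grains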;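 for nuclei count: 100% = median nuclei count of all wells on the same plate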); settings: HUVEC TNFalpha-induced E-selectin immunofluorescence imaging, at 2 µM; inhibition: stronger effect = higher value; nuclei count: measured here: cell number, toxicity
[3] = Primary imaging screen for DUSP6 inhibitors that restore phospho-Erk in transfected HeLa cells, chemical complementation (AID 609;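 active = compounds giving at least 50% inhibition in the cell-based MKP-3 phosphatase rescue imaging test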;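 for inhibition: phospho-Erk level distribution per well compared with pooled transfected vehicle control wells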); settings: HeLa MKP-3 transfected, phospho-Erk imaging KS statistic, at 10 µM, cells stimulated with TPA for 15 min
[4] = molecular target: Dual specificity protein phosphatase 6 (Homo sapiens) (UniProt Q16828); experiment: as above; settings: HeLa MKP-3 transfected, phospho-Erk imaging KS statistic; at 10 µM; stronger effect = higher value; cells stimulated with TPA for 15 min
Dual specificity protein phosphatase 6 (Homo sapiens), sequence (Q16828 whole entry, looked up): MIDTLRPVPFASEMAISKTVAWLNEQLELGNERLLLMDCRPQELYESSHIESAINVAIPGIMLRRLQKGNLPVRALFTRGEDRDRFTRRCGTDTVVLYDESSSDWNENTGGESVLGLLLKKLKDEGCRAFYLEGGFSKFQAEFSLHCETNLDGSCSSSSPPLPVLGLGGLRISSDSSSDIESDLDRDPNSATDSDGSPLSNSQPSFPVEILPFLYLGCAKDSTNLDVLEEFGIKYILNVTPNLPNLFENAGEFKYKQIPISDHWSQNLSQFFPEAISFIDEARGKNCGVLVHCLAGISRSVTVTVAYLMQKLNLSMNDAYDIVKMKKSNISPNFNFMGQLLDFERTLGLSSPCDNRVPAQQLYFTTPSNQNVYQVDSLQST

[5] = molecular target: Voltage-gated potassium channel subunit beta-2 (Rattus norvegicus) (UniProt P62483); experiment: inhibitors of rat Kvbeta2 reductase activity – biochemical, NADPH fluorescence, primary screen (AID 622;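 active = fluorescence slope higher than the sample average by over 3 SD, cut at about -0.22 in these data, passing the limit was not always enough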;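 note: slope of raw intensity against log time taken from 70 to 1610 s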); settings: recombinant KvBeta, 4-cyanobenzaldehyde reduction, at 10 µM, stronger effect = higher value
Voltage-gated potassium channel subunit beta-2 (Rattus norvegicus), sequence (P62483 whole entry, looked up): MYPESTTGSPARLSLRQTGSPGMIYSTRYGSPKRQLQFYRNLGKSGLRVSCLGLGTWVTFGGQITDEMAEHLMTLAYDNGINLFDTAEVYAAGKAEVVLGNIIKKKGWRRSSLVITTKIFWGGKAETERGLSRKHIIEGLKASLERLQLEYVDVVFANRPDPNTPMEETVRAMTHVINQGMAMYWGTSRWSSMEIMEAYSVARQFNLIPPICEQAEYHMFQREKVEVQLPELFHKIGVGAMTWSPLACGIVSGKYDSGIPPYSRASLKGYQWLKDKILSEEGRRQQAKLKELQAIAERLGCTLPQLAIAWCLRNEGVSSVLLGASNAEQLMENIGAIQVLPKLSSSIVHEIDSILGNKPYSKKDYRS

[6] = molecular target: Voltage-gated potassium channel subunit beta-2 (Rattus norvegicus) (UniProt P62483); experiment: enhancers of rat Kvbeta2 NADPH turnover – biochemical, NADPH fluorescence, primary screen (AID 623); settings: Recombinant KvBeta, NADPH fluorescence decrease slope, 10 min; at 10 µM; stronger effect = lower value;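 note: fluorescence intensity change per second fitted from 20 to 320 s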
[7] = molecular target: Alpha-2C adrenergic receptor (Homo sapiens) (UniProt P18825); experiment: compounds altering alpha2C-coupled GIRK flux – cell-based, HEK293 alpha2C/GIRK1/2, thallium flux, primary screen (AID 624;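 active = fluorescence slope after compound addition differing from the mean of all screened samples at 99.7% confidence, in either direction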;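 note: slope of fluorescence ratio to pre-addition baseline per second over 15 to 24 s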); settings: thallium flux BTC fluorescence, at 10 µM, actives lie on both sides
Alpha-2C adrenergic receptor (Homo sapiens), sequence (P18825 whole entry, looked up): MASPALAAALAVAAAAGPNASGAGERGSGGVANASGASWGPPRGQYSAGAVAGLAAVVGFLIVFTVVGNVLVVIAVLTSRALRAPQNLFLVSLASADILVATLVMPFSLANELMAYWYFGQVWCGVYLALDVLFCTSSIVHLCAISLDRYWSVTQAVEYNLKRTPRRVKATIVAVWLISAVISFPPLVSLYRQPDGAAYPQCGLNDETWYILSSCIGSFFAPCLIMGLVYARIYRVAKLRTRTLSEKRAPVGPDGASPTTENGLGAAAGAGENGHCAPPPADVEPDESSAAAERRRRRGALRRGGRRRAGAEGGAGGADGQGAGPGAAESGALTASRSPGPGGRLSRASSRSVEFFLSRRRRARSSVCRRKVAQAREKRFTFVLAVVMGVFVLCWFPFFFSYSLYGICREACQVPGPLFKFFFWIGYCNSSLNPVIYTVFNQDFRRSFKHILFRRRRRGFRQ

[8] = inhibitors of larval lipid processing in zebrafish, primary screen, whole organism, PED6 fluorescence, gall bladder and intestine (AID 686;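 active = a full or partial loss of lipid-probe fluorescence in the fish gall bladder, intestine or both, judged by eye; inactive = no fluorescence loss, or compound toxic to the fish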;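 note: larvae 5 to 7 days old with five fish per well; signal comes from phospholipase A2 cleavage of quenched PED6 carried via bile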); settings: Zebrafish larvae PED6 lipid processing, fluorescence scoring; screened at 20 µM (by protocol)
How it was run: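 Incubation: overnight exposure of larvae to compound plus PED6 / Test system: live zebrafish larvae aged 5-7 days, whole organism / Amount: 5 larvae per well / Read-out basis: visual per-well fluorescence inhibition score / Signal: visual fluorescence microscopy scoring of gall bladder, gut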

[9] = loss of swimming-algae plug formation – whole organism, Chlamydomonas reinhardtii, WT vs cilia-less mutant, absorbance, 96-well, primary screen (AID 463189;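 active = inhibition at or above 50% relative to wild type and mutant plate controls; inactive = inhibition below 50%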;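 note: 0% = wild type cc124 cells in DMSO and 100% = ciliumless bld1 mutant cells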); settings: Chlamydomonas reinhardtii gravitaxis, OD600 absorbance, 2 days; at 10 µM; stronger effect = higher value
[10] = measured here: cell density z-score
[11] = measured here: nuclear c-Myc green intensity z-score
[12] = measured here: nuclear pErk red intensity z-score, stronger effect = higher value

SMILES | cell count [1] | inhibition [1] | inhibition [2] | nuclei count [2] [%] | z-score [3, 10] | z-score [3, 11] | z-score [3, 12] | inhibition [4] | fluorescence slope [5] | NADPH fluorescence slope [6] | slope [7] | outcome [8] | inhibition [9]
CNc1nc(C)c(C#N)cc1C(C)=O | 481 | -11.7% (inactive) | 8.2% (inactive) | 166 | 0.906 | -0.478 | -0.65 | 5.65% (inactive) | -0.513 (inactive) | -9.4e-05 (inactive) | 0.00563 (inactive) | inactive | 26.6% (inactive)
COc1ccc2c(=O)c(-c3nc(C)cs3)coc2c1 | 559 | -18.2% (inactive) | -220% (inactive) | 141 | 1.07 | 0.0883 | 0.691 | 1.98% (inactive) | -0.543 (inactive) | -3.8e-05 (inactive) | 0.0045 (inactive) | inactive | 1.43% (inactive)
CCCCCCc1cc2cc(-c3nnc(-c4ccccc4O)o3)c(=O)oc2cc1O | 473 | -2.3% (inactive) | -99.6% (inactive) | 122 | -0.061 | 1.83 | -1.3 | -7.79% (inactive) | -0.274 (inactive) | 5.9e-06 (inactive) | 0.0685 (active) | inactive | 13.3% (inactive)
CC(C)CC(C(=O)O)C(C)CC(=O)Nc1ccn(-c2ccccc2)n1 (stereo not given) | 345 | -19.4% (inactive) | -326% (inactive) | 150 | 1.41 | -1.41 | -0.175 | 15.1% (inactive) | -0.401 (inactive) | -3.3e-05 (inactive) | 0.0075 (inactive) | inactive | 13.3% (inactive)
CC(=O)c1cc2c(=O)c3ccccc3oc2nc1C | 564 | -7.4% (inactive) | 19.7% (inactive) | 151 | 0.231 | 1.31 | -0.249 | 26.5% (inactive) | -0.525 (inactive) | -4.9e-05 (inactive) | 0.00444 (inactive) | inactive | 46.5% (inactive)
CCCCNC(=O)c1cc2n(n1)C(C(F)(F)F)CC(c1ccccc1)N2 (stereo not given) | 519 | -6.4% (inactive) | -41.1% (inactive) | 107 | -0.754 | -0.242 | 0.464 | 1.75% (inactive) | -0.529 (inactive) | -5.9e-05 (inactive) | 0.00405 (inactive) | inactive | -3.15% (inactive)
COc1ccc(C=NCCC2(O)CC(C)N(C)CC2C)cc1 (stereo not given) | 340 | -16.4% (inactive) | -85.1% (inactive) | 131 | 0.907 | -0.705 | -1.22 | -7.01% (inactive) | -0.427 (inactive) | -6e-05 (inactive) | 0.00607 (inactive) | inactive | 7.82% (inactive)
CN(C)CCCOC(=O)C1c2ccccc2Oc2ccccc21 | 542 | 1.3% (inactive) | 31.3% (inactive) | 169 | -1.43 | -0.729 | 0.0446 | -8.76% (inactive) | -0.329 (inactive) | -1.7e-05 (inactive) | 0.00512 (inactive) | inactive | 8% (inactive)
CCCOc1ccc(Cn2c(O)cc(=O)[nH]c2=O)cc1 | 568 | 0% (inactive) | -90.4% (inactive) | 188 | -0.648 | -0.788 | 0.279 | -8.95% (inactive) | -0.372 (inactive) | -3.5e-05 (inactive) | 0.00508 (inactive) | inactive | -1.95% (inactive)
Fc1ccc2[nH]c3c(N4CCN(c5ccccc5)CC4)ncnc3c2c1 | 424 | 5.2% (inactive) | -109% (inactive) | 93.6 | -1.72 | -0.345 | 0.928 | 6.04% (inactive) | -0.334 (inactive) | 6.6e-06 (inactive) | 0.005 (inactive) | inactive | -1.66% (inactive)
CCCNC(=O)N(C)c1nncnc1C(=O)NC | 503 | -20.4% (inactive) | -13.3% (inactive) | 99.4 | 1.47 | 0.478 | -1.19 | 4.72% (inactive) | -0.517 (inactive) | 1.1e-05 (inactive) | 0.00825 (inactive) | inactive | -3.95% (inactive)
O=C1c2ccccc2C(=O)N1CCN1CCc2ccccc21 | 404 | -3.1% (inactive) | -131% (inactive) | 166 | 0.756 | -0.637 | -0.565 | 13.2% (inactive) | -0.394 (inactive) | -5.6e-05 (inactive) | 0.00539 (inactive) | inactive | -3.59% (inactive)
O=C(Nn1cnnc1)C(c1ccccc1)c1ccccc1 | 338 | -3.7% (inactive) | -164% (inactive) | 159 | 1.4 | 0.734 | 1.08 | 1.75% (inactive) | -0.417 (inactive) | -7.3e-05 (inactive) | 0.00619 (inactive) | inactive | 17.9% (inactive)
C=CCN(C(=O)CCC(=O)O)C1CC(=O)N(c2ccc(OCCC)cc2)C1=O (stereo not given) | 454 | -10.8% (inactive) | -213% (inactive) | 223 | 0.015 | -1.26 | -0.0284 | -2.29% (inactive) | -0.384 (inactive) | -2.5e-05 (inactive) | 0.00464 (inactive) | inactive | 6.01% (inactive)
COC(=O)CC1=C(C(=O)OC)C(c2ccncc2)C(C#N)=C(N)O1 (stereo not given) | 492 | -3.8% (inactive) | -58.7% (inactive) | 157 | 1.74 | -0.108 | -0.84 | 16.8% (inactive) | -0.366 (inactive) | 1e-05 (inactive) | 0.00477 (inactive) | inactive | 24.5% (inactive)
O=C(Nc1nc(NC(=O)c2ccco2)n(-c2ccccc2)n1)c1ccccc1 | 339 | -8.5% (inactive) | -1.3% (inactive) | 157 | 0.978 | -0.403 | -0.743 | -7.01% (inactive) | -0.452 (inactive) | -0.000125 (inactive) | 0.00175 (inactive) | inactive; toxic | 1.31% (inactive)
CCOC(=O)c1oc2cc(O)cc(C)c2c(=O)c1-c1cscn1 | 583 | -5.6% (inactive) | -117% (inactive) | 133 | 0.544 | -0.073 | -1.73 | 19.8% (inactive) | -0.569 (inactive) | -4.5e-05 (inactive) | 0.0036 (inactive) | inactive | -5.6% (inactive)
CSc1nc(N)nc(SCC(=O)CC(=O)OC(C)C)c1C#N | 553 | -7.1% (inactive) | -118% (inactive) | 212 | 0.352 | -0.157 | -2.15 | 16.8% (inactive) | -0.372 (inactive) | -4.1e-07 (inactive) | 0.00422 (inactive) | inactive | 11.6% (inactive)
Cc1nn(C)cc1CNC(=O)c1ccc(Br)o1 | 507 | -14.6% (inactive) | -66.6% (inactive) | 111 | 0.29 | 0.777 | -0.409 | 10.1% (inactive) | -0.444 (inactive) | -3.5e-08 (inactive) | 0.00689 (inactive) | inactive | 0.36% (inactive)
CSc1nc(O)c(Cc2ccccc2)c(=O)[nH]1 | 543 | 5.9% (inactive) | 23.6% (inactive) | 105 | -0.704 | -0.524 | -0.136 | 1.6e-07% (inactive) | -0.403 (inactive) | 2.5e-05 (inactive) | 0.00553 (inactive) | inactive | 33.4% (inactive)
O=C(Nc1ccc2c(c1)OCCO2)c1ccc(Br)o1 | 587 | 3.2% (inactive) | 6.1% (inactive) | 143 | 0.114 | -1.76 | -1.37 | -1.75% (inactive) | -0.295 (inactive) | -8.8e-06 (inactive) | 0.00481 (inactive) | inactive | 12.8% (inactive)
CCC1(C)Cc2c(sc3nc4n(c(=O)c23)CCS4)CO1 (stereo not given) | 596 | -14.8% (inactive) | -109% (inactive) | 182 | -1.93 | -0.473 | 1.15 | -6.86% (inactive) | -0.336 (inactive) | -1e-05 (inactive) | 0.00519 (inactive) | inactive | 5.08% (inactive)
Oc1c(C=Nc2cccnc2)sc2ccccc12 | 623 | -14.4% (inactive) | -17% (inactive) | 170 | 0.476 | 0.705 | 1.13 | -20.4% (inactive) | -0.405 (inactive) | -6e-05 (inactive) | 0.0055 (inactive) | inactive | -14.9% (inactive)
Cc1ccc(N2C(=O)CC(N(O)C3CC(=O)N(c4ccc(C)cc4)C3=O)C2=O)cc1 (stereo not given) | 364 | 0% (inactive) | 28.2% (inactive) | 126 | 0.996 | 0.402 | 0.988 | -0.584% (inactive) | -0.427 (inactive) | -0.000136 (inactive) | 0.0056 (inactive) | inactive | 54.9% (active)
CCOC(=O)C1=C(c2ccccc2)NC(SCC(=O)Nc2ccccc2C)=C(C#N)C1c1ccco1 (stereo not given) | 433 | -4.2% (inactive) | -136% (inactive) | 166 | -0.18 | -0.317 | -0.0556 | -0.159% (inactive) | -0.408 (inactive) | -6.1e-05 (inactive) | 0.0072 (inactive) | inactive | 0.63% (inactive)
